Assay results as given in ChEMBL document CHEMBL3272180, “A conformational study of beta-phenethanolamine receptor sites. 8. Pharmacological study of 3-isopropylamino-2-phenyl-trans-2-decalols” (1976).
The source made the active and inactive calls. No cut-off for these calls is given here.

Legend:
Rattus norvegicus [1] = organism: Rattus norvegicus; assay: (§1) Potentiation of D(-)-norepinephrine-induced contraction in reserpine-treated Sprague-Dawley rat vas deferens assessed as contraction level at 1 x 10^-4 M relative to norepinephrine; type: functional
Summary of the method: (§2)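 Rats were reserpinized with 5 mg/kg ip 24 hr before the experiment. Vasa deferentia were then set up in Tyrode's solution at 37°, gassed with 95% O2/5% CO2. Cumulative NE curves over 3×10^-7 to 3×10^-5 M, with test agent present. Isotonic contractions recorded kymographically. Response as percent of NE cumulative maximum; mean ± SE; t test.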

Vas deferens [2] = assay: Inhibition of D(-)-norepinephrine-induced contraction in Sprague-Dawley rat vas deferens assessed as contraction level at 1 x 10^-3 M relative to norepinephrine; type: functional; design: scale not given: the % may be the effect or the level left
Summary of the method: (§3)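 Isolated vasa deferentia from male Sprague–Dawley rats (300–350 g) in a 10-ml bath of Tyrode's solution, 37°, gassed with 95% O2/5% CO2. Cumulative NE dose-response curves over 3×10^-7 to 3×10^-5 M, with test agent at 1×10^-4 or 1×10^-3 M. Isotonic contractions recorded kymographically, 5 min between contractions after washout. Response expressed as percent of NE cumulative maximum (=100%), calculated per preparation. PD2 given as mean ± SE of ten curves; t test.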

Canis familiaris [3] = assay: Reduction of blood pressure in mongrel dog at 1 to 2 mg/kg, iv by electrocardiograph analysis; type: functional, organism-based; conditions: Canis lupus familiaris
Summary of the method: (§4)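 Dog blood pressure recorded after iv injection via a right femoral vein cannula (1–2 mg/kg), each dose washed in with 0.5 ml saline. Where stated, β blockade with propranolol 2 mg/kg, checked for adequacy with […].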

[4] = Potentiation of D(-)-norepinephrine-induced contraction in Sprague-Dawley rat vas deferens assessed as contraction level at 1 x 10^-4 M relative to norepinephrine; type: functional; summary of the method: as §3
[5] = Induction of norepinephrine release in Sprague-Dawley rat vas deferens at 1 x 10^-4 M after 30 mins by fluorometric analysis; type: functional
Summary of the method: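 Rat vas deferens pieces incubated 30 min in oxygenated Tyrode's with agent at 1×10^-4 M. Total catecholamines then measured fluorometrically by autoanalyzer. Mean ± SE of five experiments; t test vs control.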

Oryctolagus cuniculus [6] = organism: Oryctolagus cuniculus; assay: Inhibition of spontaneous contractions in isolated rabbit atria at 1 x 10^-4 M; type: functional; conditions: Cardiac atrium
Rattus norvegicus [7] = organism: Rattus norvegicus; assay: (§5) Potentiation of D(-)-norepinephrine-induced contraction in reserpine-treated Sprague-Dawley rat vas deferens assessed as contraction level at 1 x 10^-3 M relative to norepinephrine; type: functional; summary of the method: as §2
Vas deferens [8] = assay: Inhibition of norepinephrine uptake in Sprague-Dawley rat vas deferens at 1 x 10^-4 M after 60 mins by fluorometric analysis; type: functional
Summary of the method: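 Rat vas deferens pieces (50–60 mg, two per rat) incubated free-floating for 60 min at 37° in oxygenated Tyrode's with NE 1.5×10^-7 M, with or without test agent at 1×10^-4 M. Tissue then washed three times for 5 sec, and total catecholamines estimated fluorometrically by autoanalyzer. Mean ± SE of five experiments; t test vs control.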

Rattus norvegicus [9] = organism: Rattus norvegicus; assay: Potentiation of D(-)-norepinephrine-induced contraction in reserpine-treated Sprague-Dawley rat vas deferens at 1 x 10^-2 M relative to control; type: functional, tissue-based; summary of the method: as §2
Canis familiaris [10] = assay: Reduction of diastolic blood pressure in mongrel dog at 1 to 2 mg/kg, iv up to 30 mins by electrocardiograph analysis in presence of alpha-blocker phenoxybenzamine; type: functional, Canis lupus familiaris, Artery; conditions: dose mg/kg 1-2
Summary of the method: (§6)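 Dogs pretreated with phenoxybenzamine 3 mg/kg as α-blocker, blockade checked with […]. Test agents given iv (1–2 mg/kg) via a femoral vein cannula, washed in with 0.5 ml saline; tracheotomized animals. Systolic, diastolic and pulse pressure followed over an initial 30-sec phase and a second phase of about 30 min.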

Canis familiaris [11] = assay: Reduction of diastolic blood pressure in mongrel dog at 1 to 2 mg/kg, iv up to 30 seconds by electrocardiograph analysis in presence of alpha-blocker phenoxybenzamine; type: functional, Canis lupus familiaris, Artery; conditions: dose mg/kg 1-2; summary of the method: as §6
Oryctolagus cuniculus [12] = organism: Oryctolagus cuniculus; assay: Increase in spontaneous contractions in isolated rabbit atria at 1 x 10^-4 M; type: functional; conditions: Cardiac atrium
Canis familiaris [13] = assay: Reduction of systolic blood pressure in mongrel dog at 1 to 2 mg/kg, iv up to 30 seconds by electrocardiograph analysis in presence of alpha-blocker phenoxybenzamine; type: functional, Canis lupus familiaris, Artery; conditions: dose mg/kg 1-2; summary of the method: as §6
Canis familiaris [14] = assay: Reduction of blood pressure in mongrel dog at 1 to 2 mg/kg, iv by electrocardiograph analysis in presence of propranolol; type: functional, organism-based; conditions: Canis lupus familiaris; summary of the method: as §4
Oryctolagus cuniculus [15] = organism: Oryctolagus cuniculus; assay: Inhibition of spontaneous contractions in isolated rabbit atria at 1 x 10^-3 M; type: functional; conditions: Cardiac atrium
Canis familiaris [16] = assay: Reduction of pulse pressure in mongrel dog at 1 to 2 mg/kg, iv up to 30 seconds by electrocardiograph analysis in presence of alpha-blocker phenoxybenzamine; type: functional, organism-based; conditions: Canis lupus familiaris; summary of the method: as §6
Canis familiaris [17] = assay: Reduction of pulse pressure in mongrel dog at 1 to 2 mg/kg, iv up to 30 mins by electrocardiograph analysis in presence of alpha-blocker phenoxybenzamine; type: functional, Canis lupus familiaris; conditions: dose mg/kg 1-2; summary of the method: as §6
Canis familiaris [18] = assay: Reduction of systolic blood pressure in mongrel dog at 1 to 2 mg/kg, iv up to 30 mins by electrocardiograph analysis in presence of alpha-blocker phenoxybenzamine; type: functional, Canis lupus familiaris, Artery; conditions: dose mg/kg 1-2; summary of the method: as §6
[19] = Potentiation of D(-)-norepinephrine-induced contraction in Sprague-Dawley rat vas deferens assessed as contraction level at 1 x 10^-2 M relative to norepinephrine; type: functional
Canis familiaris [20] = assay: Reduction of blood pressure in iv dosed mongrel dog by electrocardiograph analysis in presence of hexamethonium and atropine; type: functional, organism-based; conditions: Canis lupus familiaris
[21] = as §1; type: functional; summary of the method: as §2
[22] = as §5; type: functional; summary of the method: as §2
Canis familiaris [23] = assay: Increase in diastolic blood pressure in mongrel dog at 2 mg/kg, iv by electrocardiograph analysis; type: functional, Canis lupus familiaris, Artery
Canis familiaris [24] = assay: Induction of beta-adrenergic response in mongrel dog at 2 mg/kg, iv by electrocardiograph analysis; type: functional, organism-based; design: dose 2 mg/kg; conditions: Canis lupus familiaris
Canis familiaris [25] = assay: Reduction of pulse pressure in mongrel dog at 2 mg/kg, iv by electrocardiograph analysis in presence of alpha-blocker phenoxybenzamine; type: functional, organism-based; design: dose 2 mg/kg; conditions: Canis lupus familiaris
Canis familiaris [26] = assay: Reduction of diastolic blood pressure in mongrel dog at 2 mg/kg, iv by electrocardiograph analysis in presence of alpha-blocker phenoxybenzamine; type: functional, organism-based; design: dose 2 mg/kg; conditions: Canis lupus familiaris, Artery
Canis familiaris [27] = assay: Reduction of systolic blood pressure in mongrel dog at 2 mg/kg, iv by electrocardiograph analysis in presence of alpha-blocker phenoxybenzamine; type: functional, organism-based; design: dose 2 mg/kg; conditions: Canis lupus familiaris, Artery
Canis familiaris [28] = assay: Increase in systolic blood pressure in mongrel dog at 2 mg/kg, iv by electrocardiograph analysis; type: functional, Canis lupus familiaris, Artery
Canis familiaris [29] = assay: Increase in pulse pressure in mongrel dog at 2 mg/kg, iv by electrocardiograph analysis; type: functional, Canis lupus familiaris
Canis familiaris [30] = assay: Induction of beta-adrenergic response in mongrel dog at 2 mg/kg, iv by electrocardiograph analysis in presence of propranolol; type: functional, organism-based; design: dose 2 mg/kg; conditions: Canis lupus familiaris

Row | SMILES | Activity (Rattus norvegicus [1]) | Activity (Vas deferens [2]) [%] | Activity (Canis familiaris [3]) | Activity [4] [%] | Activity [5] [µg/g] | Activity (Rattus norvegicus [7]) | Activity (Vas deferens [8]) [µg/g] | Activity (Rattus norvegicus [9]) | Activity (Oryctolagus cuniculus [12]) | inhibition (Oryctolagus cuniculus [15]) | further results
1 | CC(C)N[C@@H]1C[C@@H]2CCCC[C@H]2C[C@]1(O)c1ccccc1 | Active | 85 | Active | 128 | 7.7 | Active | 9.3 | Active | – | – | inhibition (Oryctolagus cuniculus [6]): Active
2 | CC(C)N[C@H]1C[C@@H]2CCCC[C@H]2C[C@@]1(O)c1ccccc1 | Active | 10 | Active | 96 | 7.8 | Active | 9.6 | Active | Active | Active | Activity (Canis familiaris [10]): 30 mmHg; Activity (Canis familiaris [11]): 50 mmHg; Activity (Canis familiaris [13]): 50 mmHg; Activity (Canis familiaris [14]): Active; Activity (Canis familiaris [16]): Active; Activity (Canis familiaris [17]): 15 mmHg; Activity (Canis familiaris [18]): 15 mmHg
3 | CC(C)N[C@H](C)[C@H](O)c1ccccc1 | Active | – | Active | 145 | 7.4 | Active | 9.3 | Active | – | Active | Activity [19]: 70%
4 | CC(C)N[C@@H](C)[C@H](O)c1ccccc1 | Active | – | Active | 158 | 7 | Active | 9.2 | Active | – | – | Activity (Canis familiaris [10]): 30 mmHg; Activity (Canis familiaris [11]): 50 mmHg; Activity (Canis familiaris [13]): 50 mmHg; Activity (Canis familiaris [14]): Active; inhibition (Oryctolagus cuniculus [6]): Active; Activity [19]: 90%; Activity (Canis familiaris [16]): Active; Activity (Canis familiaris [17]): 15 mmHg; Activity (Canis familiaris [18]): 15 mmHg; Activity (Canis familiaris [20]): Active
5 | CC(C)N[C@H]1C[C@@H]2CCCC[C@H]2C[C@]1(O)c1ccccc1 | – | 88 | Active | 132 | 7.9 | – | 9.1 | Active | Active | Active | Activity [21]: 130%; Activity [22]: 84%
6 | CC(C)N[C@@H]1C[C@@H]2CCCC[C@H]2C[C@@]1(O)c1ccccc1 | Active | 16 | Active | 94 | 8.1 | Active | 9.5 | Active | Active | Active | –
7 | CN[C@@H](C)[C@H](O)c1ccccc1 [EPHEDRINE] | – | – | – | – | – | – | – | – | – | – | Activity (Canis familiaris [23]): 40 mmHg; Activity (Canis familiaris [24]): Active; Activity (Canis familiaris [25]): inactive; Activity (Canis familiaris [26]): inactive; Activity (Canis familiaris [27]): inactive; Activity (Canis familiaris [28]): 40 mmHg; Activity (Canis familiaris [29]): 40 mmHg; Activity (Canis familiaris [30]): inactive
